Laboratory results as given in publication PMC4502742 (Autophagy, 2015).
Non-standard residues stand in square brackets, D forms with d. No end group written: not given here. pS = N[C@@H](COP(=O)(O)O)C(=O)O

Columns and labels:
CTSD = CTSD protein in purified B cells of treated mice, western immunoblotting; type: in vivo; details: MRL/lpr mice, 100 μg P140/mouse/injection once or 6 times at daily intervals; Fig. 5F
In short: (§1)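 MRL/lpr mice (10–13 wk old, 3 per group) received 100 μg test peptide per injection. Dosing was either once, with cells taken 5 d later, or 6 times at daily intervals, with cells taken 1 d after the last injection. Purified B cells were immunoblotted and band intensity was expressed relative to β-ACTA. Ratios were normalized to untreated MRL/lpr mice and given as mean of 3 mice + SD; at least 2 independent experiments.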

[1] = system: B cells from MRL/lpr mice; assay: Internalization and colocalization in purified B cells, confocal microscopy; type: cell-based, mouse; details: PBS-2% FCS
[2] = system: CTSD/cathepsin D and CTSL/cathepsin L; assay: Stability in artificial lysosomal fluid; type: in vitro ADME
LAMP1 = LAMP1 protein in purified B cells of treated mice, western immunoblotting; type: in vivo; details: MRL/lpr mice, 100 μg P140/mouse/injection once or 6 times at daily intervals; Fig. 5F
In short: as §1

[3] = system: chaperone-mediated autophagy (CMA) in NIH3T3 cells; assay: CMA activity, KFERQ-PS-Dendra reporter, high-content microscopy; type: cell-based, mouse; details: 6 P140 concentrations, serum, starvation, paraquat 50 μM, > 700 cells, compared to an inactive P140 analog, Fig. S9
HSPA8 = HSPA8 (Bos taurus, UniProt P19120); assay: HSPA8 ATPase activity; type: biochemical; details: HSPA8 500 nM without HSP40; 100 μM ATP; 3 h at 37°C; luminescence; 3 independent experiments; Fig. 1D
[4] = system: HSPA8/HSC70/HSP73 chaperone; details: cited from earlier work
[5] = system: chaperone-mediated autophagy (CMA) in NIH3T3 cells; assay: CMA activity, KFERQ-PA-mCherry1 reporter; type: cell-based, mouse; details: NIH3T3, serum-free medium, 10 and 30 μM peptide, 12 h; N > 50 cells; Fig. 4
In short: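 NIH3T3 cells stably expressing the photoactivable KFERQ-PA-mCherry1 reporter were photoactivated, then kept in serum-free medium to maximally activate CMA, with or without 10 or 30 μM test peptide for 12 h. Scrambled and unphosphorylated peptides served as controls. Nuclei were stained with DAPI. Fluorescent puncta per cell were counted in at least 50 cells. Results are mean + SEM; Student t test.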

MRL/lpr lupus-prone mice = details: cited from earlier work
LAMP2A = assay: Lamp2a mRNA in purified B cells, qRT-PCR; type: in vivo, mouse; details: B cells of MRL/lpr mice; Fig. S13
[6] = system: major histocompatibility complex class II (MHCII) molecules; details: cited from earlier work
MRL/lpr mice splenocytes = assay: Intracellular localization in splenocytes after iv administration; type: in vivo, mouse; details: 1 h after iv administration; Fig. S5
In short: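 MRL/lpr mice (10–12 wk old) received 100 μg Alexa Fluor 488-labeled peptide intravenously. Splenocytes taken 1 h after injection were incubated for 30 min at 37°C in complete RPMI with 100 nM LysoTracker Red DND-99 or 500 nM MitoTracker Deep Red FM. After washing in the same medium, they were imaged immediately by confocal microscopy.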

[7] = system: lysosomes isolated from mouse liver; assay: CMA in vitro: GAPDH binding and uptake by isolated lysosomes; type: biochemical
lupus patients = details: phase II clinical trials; cited from earlier work
[8] = Stability in matrices of isolated lysosomes; type: in vitro ADME; details: pH 4.2, 5.3, 7.2
In short: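 Peptide stability was tested in artificial lysosomal fluid at pH 4.2, 5.3 and 7.2. The fluid was supplemented with CTSD plus CTSL or with matrix extracted from isolated lysosomes. Samples were analysed by analytical RP-HPLC at 220 nm using water + 0.1% TFA and acetonitrile + 0.08% TFA eluents. Degradation was judged from the remaining intact-peptide peak area at several time intervals.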

[9] = target: HSPA8 N-terminal fragment 1-386 (nucleotide binding domain) (human, UniProt P11142 1-386); assay: ELISA
[10] = administered intravenously to MRL/lpr mice

HSPA8 N-terminal fragment 1-386 (nucleotide binding domain), sequence (P11142 1-386): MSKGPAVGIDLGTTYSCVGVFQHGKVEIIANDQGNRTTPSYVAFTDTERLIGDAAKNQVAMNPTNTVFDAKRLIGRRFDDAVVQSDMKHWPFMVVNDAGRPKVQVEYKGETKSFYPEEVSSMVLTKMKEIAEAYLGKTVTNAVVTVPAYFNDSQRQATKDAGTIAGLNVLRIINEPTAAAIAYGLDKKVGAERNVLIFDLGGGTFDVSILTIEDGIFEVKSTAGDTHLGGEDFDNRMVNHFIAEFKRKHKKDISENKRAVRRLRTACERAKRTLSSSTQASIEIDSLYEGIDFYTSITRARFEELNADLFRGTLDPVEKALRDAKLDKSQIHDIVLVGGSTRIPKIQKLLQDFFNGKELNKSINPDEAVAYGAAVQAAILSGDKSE
HSPA8, sequence (P19120 whole entry): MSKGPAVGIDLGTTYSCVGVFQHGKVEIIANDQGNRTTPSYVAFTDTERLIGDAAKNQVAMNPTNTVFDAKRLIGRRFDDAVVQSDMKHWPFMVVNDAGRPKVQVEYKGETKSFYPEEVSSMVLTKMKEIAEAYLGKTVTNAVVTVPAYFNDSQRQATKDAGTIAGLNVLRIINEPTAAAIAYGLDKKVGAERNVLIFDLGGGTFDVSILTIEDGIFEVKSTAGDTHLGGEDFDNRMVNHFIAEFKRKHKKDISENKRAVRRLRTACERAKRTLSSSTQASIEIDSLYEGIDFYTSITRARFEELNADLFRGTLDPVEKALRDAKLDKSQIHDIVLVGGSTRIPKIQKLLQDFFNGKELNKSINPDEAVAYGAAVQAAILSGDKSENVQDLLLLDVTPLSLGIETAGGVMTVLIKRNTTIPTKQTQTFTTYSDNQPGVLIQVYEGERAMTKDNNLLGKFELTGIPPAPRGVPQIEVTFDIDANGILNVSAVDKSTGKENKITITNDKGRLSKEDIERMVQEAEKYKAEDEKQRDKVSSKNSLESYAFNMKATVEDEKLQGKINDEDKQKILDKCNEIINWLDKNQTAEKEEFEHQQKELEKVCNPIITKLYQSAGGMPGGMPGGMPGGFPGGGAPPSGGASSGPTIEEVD

Molecule: RIHMVYSKRpSGKPRGYAFIEY [P140]
- CTSD expression in purified B cells (CTSD): highly significant reduction
- entry pathway into B lymphocytes ([1]; B lymphocytes from 12-wk-old MRL/lpr mice, Alexa Fluor 488-labeled peptide 10 μM, 30 min at 37°C, confocal, Fig. 2A): endocytosed by a clathrin-dependent mechanism
- time for which the phosphoryl moiety was preserved ([2]; ALF, pH 4.2, 37°C, LC-MS, Fig. S8): about 2 h
- dependence of stability on pH ([2]; pH 5.3 and 7.2 compared to 4.2, medium not given): more stable at higher pH (5.3 and 7.2 compared to 4.2)
- LAMP1 expression in purified B cells (LAMP1): A similar trend was observed for LAMP1 expression
- CMA activity, average number of puncta per cell [3]: significantly diminish CMA activity in a peptide concentration-dependent manner
- endogenous HSPA8 ATPase activity (HSPA8): effectively increase both the endogenous and HSP40-stimulated ATPase activities of HSPA8 in a peptide dose-dependent manner
- binding to HSPA8 [4]: readily binds to HSPA8
- CMA activity, average number of fluorescent puncta per cell [5]: clearly diminished the average number of puncta per cell in a dose-dependent manner
- protective effect in lupus-prone mice (MRL/lpr lupus-prone mice; MRL/lpr mice): displays protective properties
- MHCII expression (MRL/lpr lupus-prone mice; MRL/lpr mice, earlier work): decreases MHCII overexpression
- signs of systemic autoimmunity (proteinuria, vasculitis, dermatitis, anti-DNA antibody production) (MRL/lpr lupus-prone mice; MRL/lpr mice, earlier work): attenuates biological and clinical signs of systemic autoimmunity
- HSPA8 expression (MRL/lpr lupus-prone mice; [10]): decreases the HSPA8 overexpression observed in this murine strain
- autophagy markers SQSTM1/p62 and LC3-II (MRL/lpr lupus-prone mice; [10]): increases the accumulation of the autophagy markers SQSTM1/p62 (sequestosome 1) and LC3-II
- Lamp2a mRNA level (LAMP2A): lack of change at the mRNA level
- binding to MHCII molecules [6]: binds both the HSPA8/HSC70/HSP73 chaperone and major histocompatibility complex class II (MHCII) molecules
- localization by LysoTracker Red / MitoTracker Deep Red counterstaining (MRL/lpr mice splenocytes): accumulated into lysosomes
- GAPDH associated with lysosomes, exogenous HSPA8 added ([7]; as above with exogenous HSPA8 in the incubation media, Fig. S10B): not even when exogenous HSPA8 was added
- uptake of GAPDH by lysosomes ([7]; difference of GAPDH with and without protease inhibitors, Fig. S10C, D): did not significantly modify binding or uptake of GAPDH by CMA
- GAPDH associated with lysosomes ([7]; lysosomes 75 μg protein pretreated with protease inhibitors, GAPDH 25 μg, 20 min at 37°C, pH 7.3, increasing peptide concentrations, immunoblot, Fig. S10A): did not modify the amount of GAPDH recovered in lysosomes
- binding of GAPDH to lysosomes ([7]; lysosomes without protease inhibitors, Fig. S10C, D): did not significantly modify binding or uptake of GAPDH by CMA
- protective effect in lupus patients (lupus patients): displays protective properties
- stability over pH in CMA+ lysosomal extracts [8]: remains stable on a large range of pH

Molecule: 131–151: unphosphorylated (nonprotective) peptide 131–151 of SNRNP70/U1–70K (RIHMVYSKRSGKPRGYAFIEY; UniProt P08621 131-151, looked up, fragment) [reference compound]
- colocalization with early endosomal marker EEA1, ex vivo ([1]; 10 μM Alexa Fluor 488-labeled peptide, 15 min at 37°C, Fig. 3B, S6B, C): colocalization with EEA1 was hardly seen
- CMA activity, average number of fluorescent puncta per cell [5]: did not observe any changes in CMA activity

Molecule: RIHMVYSKR[pS]GKPRGYAFIEY [P140 peptide (SNRNP70/U1-70K 131-151, phosphoserine 140)]
- binding result [9]: binds
